We go through eleven compounds from article PMC4690987 (Journal of Medicinal Chemistry, 2015).

Data set [1] has as its system LTR-IV G4. Briefly: FRET melting assay. It counts as binding, HIV-1. The settings on record: for stabilization (ΔTm, FRET) at 4-fold c-exNDI:DNA molar ratio: 25 °C is the maximum increase measurable, data not shown; for difference in stabilization of LTR-IV G4s vs hTel G4: FRET, equimolar amounts. The procedure, abridged:
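Oligonucleotide labelled with FAM at the 5′ end and TAMRA at the 3′ end, 0.25 μM, folded in lithium cacodylate buffer with 100 mM potassium, plus equimolar test compound. After equilibration at 4 °C, FAM emission was followed from 30 to 95 °C at 1 °C/min. Profiles were normalized, and Tm was the temperature at 0.5 normalized fluorescence.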

Data set [2] deals with LTR-IV G4. Briefly: SPR analysis. The arrangement: species or system HIV-1. The settings on record: read-out: KD LTR-IV G4 (SPR); 25 °C, HEPES-KCl buffer, 1:1 binding model. An outline of the steps:
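5′-biotinylated oligonucleotides folded (95 °C for 5 min, cooled to room temperature), diluted to 30 nM and captured on a streptavidin chip to about 500 RU, with an empty reference cell. Running buffer was 0.01 M HEPES pH 7.4, 0.2 M KCl, 3 mM EDTA. Test compound run at 25–200 nM, 30 μL/min, with 280 s contact and 360 s dissociation. Surface regenerated with 10 mM glycine pH 2.0. Sensorgrams buffer-corrected and fitted to a 1:1 model. At least two independent runs, χ2 below 0.2.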

Data set [3] deals with HIV-1 NL4-3 strain. The data set can be described thus: Antiviral assay in HIV-1 infected TZM-bl cells. It counts as cell-based. The note with it: for antiviral or cytotoxic activity: HIV-1 NL4-3; for IC50: read-out: IC50 HIV-1 strain NL4-3, MOI 0.5, 48 h, LTR-luciferase signal; for SI HIV-1 strain NL4-3: CC50 value/IC50 value. An outline of the steps: (§1)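 TZM-bl cells (HeLa expressing CD4 and CCR5, with LTR-driven luciferase and β-galactosidase) were seeded at 1 ×10^4 cells/well in DMEM/10% FBS and left to adhere overnight. Cells were infected with HIV-1 NL4-3 or BaL at MOI 0.5, treated with serial dilutions of test compound, and incubated at 37 °C for 48 h. IC50 was taken as 50% inhibition of LTR-luciferase signal. CC50 came from parallel MTT on mock-infected cells. SI = CC50/IC50.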

Data set [4] can be described thus: Cytotoxicity assay. It is filed as cell-based. The settings on record: human, uninfected (mock-infected) TZM-bl cells. The procedure, abridged:
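Run in parallel with the antiviral assay, under the same conditions but on uninfected TZM-bl cells (1 ×10^4 cells/well, seeded overnight, test compound in serial dilution, 37 °C, 48 h). Viability was read by MTT absorbance. CC50 was the concentration that reduced absorbance of mock-infected cells by 50%.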

Data set [5] has as its system LTR-III G4. Briefly: ESI-MS competition assay. It counts as binding, HIV-1. The settings on record: 2-fold molar excess of compound. The procedure, abridged: (§2)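 G4 oligonucleotides heat-denatured and folded overnight at room temperature in 10 mM KCl, 150 mM trimethylammonium acetate pH 6.8. Equimolar pairs of G4s incubated overnight at 4 °C with 2-fold excess test compound, then injected via HPLC into ESI-MS. Binding affinity = bound/(free + bound) ×100, from reconstructed-ion chromatogram areas. Bound includes one or two ligands; free includes K+ adducts.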

For data set [6], the system named is LTR-IV G4. Briefly: ESI-MS competition assay. It counts as binding, HIV-1. The settings on record: 2-fold molar excess of compound. The procedure, abridged: as §2
The subject of data set [7] is hTel G4. The data set can be described thus: ESI-MS competition assay. It counts as binding, human. The note with it: 2-fold molar excess of compound. An outline of the steps: as §2
In data set [8] the test system is c-kit2 G4. The data set can be described thus: ESI-MS competition assay. It counts as binding. The note with it: 2-fold molar excess of compound. An outline of the steps:
as §2

Data set [9] relates to c-myc G4. Briefly: ESI-MS competition assay. It is filed as binding. The settings on record: 2-fold molar excess of compound. The procedure, abridged: as §2
Data set [10] concerns HIV-1 BaL strain. Briefly: Antiviral assay in HIV-1 infected TZM-bl cells. It counts as cell-based. The procedure, abridged: as §1
The subject of data set [11] is HIV-1 NL4-3. Briefly: HIV-1 entry assay. The note with it: TZM-bl cells, virus production at 31 h pi; 2 50–100 nM, AZT 0.5 μg/mL, DS 100 μg/mL. It counts as cell-based. An outline of the steps: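 TZM-bl cells (HeLa stably expressing CD4, CCR5 and HIV-1 LTR-driven luciferase) were grown in DMEM/10% FBS. Cells were seeded at 1 × 10^4 per well and allowed to adhere overnight, then infected with HIV-1 NL4-3 at MOI 0.5 and kept at 37 °C. Test compound or reference agents were added at 0, 1 or 2 h pi. At 31 h cells were PBS-washed and virus production was read as LTR-luciferase RLU.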

The conditions of data set [12]: cited from earlier work.

With `C[N+](C)(C)CCCn1c(=O)c2ccc3c(=O)n(CCC[N+](C)(C)C)c(=O)c4c5[nH]c6ccccc6[nH]c5c(c1=O)c2c34.[I-].[I-]` [Compound 10], in data set [1], the “stabilization (ΔTm, FRET) at 4-fold c-exNDI:DNA molar ratio” value was “above 25 °C” and the “difference in stabilization of LTR-IV G4s vs hTel G4” value was no less than 6 °C. Further, in data set [2], the Kd turned out to be 1.7 nM. Further, the “antiviral or cytotoxic activity” value in data set [3] is given as “did not display any antiviral or cytotoxic activity”. Also, the half-maximal cytotoxic concentration (CC50) in data set [4] was greater than 5000 nM.
As for `CN(C)CCCn1c(=O)c2cc(Br)c3c(=O)n(CCCN(C)C)c(=O)c4c5[nH]c6ccc([N+](=O)[O-])cc6[nH]c5c(c1=O)c2c34` [Compound 5], in data set [2], the Kd is 5.9 nM. The IC50 in [3] is 23 ± 1.3 nM. This compound had a cytotoxic concentration (CC50) in data set [4] of 439 ± 10.7 nM.
With `CN(C)CCCNc1cc2c(=O)n(CCCN(C)C)c(=O)c3c4[nH]c5ccccc5[nH]c4c4c(=O)n(CCCN(C)C)c(=O)c1c4c23` [Compound 9], in data set [3], the “SI HIV-1 strain NL4-3” value is listed as 2.2. It took 1760 ± 62.5 nM to reach half-maximal cytotoxicity in data set [4] (CC50).
As for `CN(C)CCCn1c(=O)c2ccc3c(=O)n(CCCN(C)C)c(=O)c4c5[nH]c6cc([N+](=O)[O-])ccc6[nH]c5c(c1=O)c2c34` [Compound 4], in data set [1], the “stabilization (ΔTm, FRET) at 4-fold c-exNDI:DNA molar ratio” value is “above 25 °C”. The “binding affinity LTR-III” value in [5] (competing G4s LTR-III/LTR-IV) was 80; in [5] (competing G4s LTR-III/kit), 54; in data set [5] (competing G4s LTR-III/myc) it was 51. The “binding affinity LTR-IV” value in data set [6] (competing G4s LTR-III/LTR-IV) is recorded as 68; in [6] (competing G4s LTR-IV/hTel) it was 75; in data set [6] (competing G4s LTR-IV/kit) it was 55; in data set [6] (competing G4s LTR-IV/myc), 71. The “binding affinity cell G4 (hTel)” value in data set [7] (competing G4s LTR-III/hTel) is given as 10; in data set [7] (competing G4s LTR-IV/hTel), 18. Further, the “binding affinity cell G4 (kit)” value in [8] (competing G4s LTR-III/kit) is reported as 18; in data set [8] (competing G4s LTR-IV/kit), 23. The “binding affinity cell G4 (myc)” value in data set [9] (competing G4s LTR-III/myc) was 37; in [9] (competing G4s LTR-IV/myc), 45. In [4], the midpoint of cytotoxicity, the CC50, lay at 188 ± 4.08 nM.
As for `CN(C)CCCn1c(=O)c2cc(Br)c3c(=O)n(CCCN(C)C)c(=O)c4c5[nH]c6ncccc6[nH]c5c(c1=O)c2c34` [Compound 8], in data set [3], the “SI HIV-1 strain NL4-3” value came to 7.2. In addition, the half-maximal cytotoxic concentration (CC50) in data set [4] was found to be 458 ± 54 nM.
With `CN(C)CCCn1c(=O)c2cc(Br)c3c(=O)n(CCCN(C)C)c(=O)c4c5[nH]c6ccccc6[nH]c5c(c1=O)c2c34` [Compound 3], in data set [1], the “stabilization (ΔTm, FRET) at 4-fold c-exNDI:DNA molar ratio” value was “above 25 °C”. The “difference in stabilization of LTR-IV G4s vs hTel G4” value in data set [1] is no less than 6 °C. Moreover, the Kd in data set [2] was found to be 6.6 nM. Further, the IC50 in [3] came out at 15.7 ± 2.1 nM; in [10] (read-out: IC50 HIV-1 strain BaL, MOI 0.5, 48 h, LTR-luciferase signal), 32.5 ± 7.1 nM. The “SI HIV-1 strain BaL” value in data set [10] (CC50 value/IC50 value) is recorded as 11. The same compound showed a CC50 in data set [4] of 343 ± 32.2 nM.
Consider `Cc1cn([C@H]2C[C@H](N=[N+]=[N-])[C@@H](CO)O2)c(=O)[nH]c1=O` [AZT, Zidovudine], for which the “antiviral activity as a function of time of addition (0, 1, 2 h pi)” value in [11] is listed as “maintaining activity from 0 to 2 h pi”.
On the same count and under the same terms, under dextran sulfate [DS] stands “exhibited antiviral effect only when added at 0 h pi”.
Turning to `CN(C)CCCn1c(=O)c2cc(Br)c3c(=O)n(CCCN(C)C)c(=O)c4c5[nH]c6ccc(C(=O)O)cc6[nH]c5c(c1=O)c2c34` [Compound 7], the Kd in [2] was found to be 21.6 nM. In addition, in data set [3], the “SI HIV-1 strain NL4-3” value is on record as greater than 6. Further, the cytotoxic concentration (CC50) in [4] is greater than 5000 nM. Further, the “pKa of the (CH2)3NHMe2+ moieties” value in [12] is reported as greater than 8.1.
As for `C[N+](C)(C)CCCn1c(=O)c2cc(Br)c3c(=O)n(CCC[N+](C)(C)C)c(=O)c4c5[nH]c6ccccc6[nH]c5c(c1=O)c2c34.[I-].[I-]` [Compound 11], the “stabilization (ΔTm, FRET) at 4-fold c-exNDI:DNA molar ratio” value in data set [1] is “above 25 °C”. The equilibrium dissociation constant (Kd) in [2] was 12.9 nM. Besides, the “antiviral or cytotoxic activity” value in [3] was “did not display any antiviral or cytotoxic activity”. Further, the CC50 in data set [4] is greater than 5000 nM.
For the compound `CN(C)CCCn1c(=O)c2ccc3c(=O)n(CCCN(C)C)c(=O)c4c5[nH]c6cc(C(=O)O)ccc6[nH]c5c(c1=O)c2c34` [Compound 6], the “SI HIV-1 strain NL4-3” value in data set [3] is recorded as greater than 5. The same compound came in with a CC50 in [4] greater than 5000 nM. In [12], the “pKa of the (CH2)3NHMe2+ moieties” value is given as greater than 8.1.
